The source made the active and inactive calls.
Assays:
[1] = Protein binding in human plasma; format: ADME, cell-free; conditions: read-out: PPB (converted)
Rattus norvegicus [2] = assay: Antiobesity activity in ad libitum feeding Sprague-Dawley rat model assessed as reduction in food intake at 30 mg/kg, po administered at 60 mins prior to the onset of the dark cycle followed by incubation for first 8 hrs in light cycle and 12 hrs in dark cycle; format: functional; set-up: scale not given: the % may be the effect or the level left
Outline: (§1)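 Male Sprague Dawley rats (~225 g; n = 6), trained in operant chambers, dosed orally with compound or vehicle (14% PPG, 1% Tween, 85% water) 60 min before dark onset. Food intake was monitored in individual boxes for 20 h (12 h dark plus first 8 h light). Percent reduction was computed from drug-treated versus vehicle-treated total intake.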

Rattus norvegicus [3] = assay: Antiobesity activity in ad libitum feeding Sprague-Dawley rat model assessed as reduction in food intake at 30 mg/kg, po administered at 60 mins prior to the onset of the dark cycle followed by incubation for first 8 hrs in light cycle and 12 hrs in dark cycle in presence of 5-HT2C anatgonist SB-243213; format: functional; set-up: scale not given: the % may be the effect or the level left
[4] = Metabolic stability in human liver microsomes assessed as parent compound remaining at […] after 10 mins; format: ADME, microsome; conditions: read-out: Stability
[5] = Protein binding in rat plasma; format: ADME, cell-free; conditions: read-out: PPB (converted)
[6] = Ratio of drug uptake in Sprague-Dawley rat brain to plasma at 30 mg/kg, po measured at 3 hrs post dose by LC/MS-MS analysis; format: ADME, organism-based; conditions: read-out: BPR
Outline: (§2)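 Male rats given 30 mg/kg orally in 0.15% docusate sodium/2% PVP-K/97.85% water. Plasma and brain were sampled at a single time point after dosing. Brain was diluted 1:2 (vol/weight) with water before homogenization (dilution factor 3). Concentrations were measured by LC/MS−MS after acetonitrile protein precipitation. Values are the average of three animals; B/P is the brain to plasma ratio.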

Rattus norvegicus [7] = assay: Toxicity in ad libitum feeding Sprague-Dawley rat model assessed as reduction in water intake at 3 to 30 mg/kg, po administered at 60 mins prior to the onset of the dark cycle followed by incubation for first 8 hrs in light cycle and 12 hrs in dark cycle; format: organism-based; conditions: in vivo
[8] = Permeability of compound at pH 7.4 by PAMPA; format: physicochemical; conditions: read-out: permeability
[9] = target: T1, 5-hydroxytryptamine receptor 2C (Homo sapiens, UniProt P28335); assay: Agonist activity at recombinant human 5-HT2C receptor expressed in HEK293E cells assessed as induction of intracellular Ca2+ levels after 90 secs by Fluo-4-dye based FLIPR assay; format: functional, cell-based, HEK293
T1 sequence (P28335 whole entry): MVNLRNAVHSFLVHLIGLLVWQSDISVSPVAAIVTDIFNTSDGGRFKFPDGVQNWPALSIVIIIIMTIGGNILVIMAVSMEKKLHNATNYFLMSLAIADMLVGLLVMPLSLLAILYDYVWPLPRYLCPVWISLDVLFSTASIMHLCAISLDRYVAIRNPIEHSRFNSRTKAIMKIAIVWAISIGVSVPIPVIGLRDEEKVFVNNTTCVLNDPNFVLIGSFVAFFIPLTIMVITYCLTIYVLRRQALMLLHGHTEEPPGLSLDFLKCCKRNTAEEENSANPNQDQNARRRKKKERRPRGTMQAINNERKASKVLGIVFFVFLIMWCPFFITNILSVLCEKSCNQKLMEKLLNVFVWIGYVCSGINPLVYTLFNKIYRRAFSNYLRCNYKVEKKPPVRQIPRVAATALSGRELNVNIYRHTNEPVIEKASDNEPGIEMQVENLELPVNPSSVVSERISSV
Outline: (§3)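 HEK293E cells stably expressing human receptor (VNV isoform for 5-HT2C; ~400−795 fmol/mg protein), grown in DMEM with 10% dialyzed FBS and G418. Cells plated at 20 000/well in serum-free DMEM overnight at 37 °C, then loaded 1 h at room temperature with 5 μM Fluo-4 in HBSS/25 mM HEPES. Eleven compound concentrations added on FLIPR, Ca2+ signal read for 90 s. EC50 from a four-parameter logistic fit, at least triplicate.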

[10] = Half life in rat microsomes; format: ADME, Microsome
Rattus norvegicus [11] = assay: Toxicity in ad libitum feeding Sprague-Dawley rat model assessed as effect on locomotor activity at 3 to 30 mg/kg, po administered at 60 mins prior to the onset of the dark cycle followed by incubation for first 8 hrs in light cycle and 12 hrs in dark cycle; format: organism-based; conditions: in vivo
[12] = Drug uptake in Sprague-Dawley rat brain at 30 mg/kg, po measured at 3 hrs post dose by LC/MS-MS analysis; format: ADME, organism-based; conditions: read-out: Drug uptake; outline: as §2
[13] = target: T2, 5-hydroxytryptamine receptor 2B (Homo sapiens, UniProt P41595); assay: Intrinsic activity at recombinant human 5-HT2B receptor expressed in HEK293E cells assessed as induction of intracellular Ca2+ levels after 90 secs by Fluo-4-dye based FLIPR assay relative to serotonin; format: functional, cell-based; conditions: HEK293
T2 sequence (P41595 whole entry, canonical isoform): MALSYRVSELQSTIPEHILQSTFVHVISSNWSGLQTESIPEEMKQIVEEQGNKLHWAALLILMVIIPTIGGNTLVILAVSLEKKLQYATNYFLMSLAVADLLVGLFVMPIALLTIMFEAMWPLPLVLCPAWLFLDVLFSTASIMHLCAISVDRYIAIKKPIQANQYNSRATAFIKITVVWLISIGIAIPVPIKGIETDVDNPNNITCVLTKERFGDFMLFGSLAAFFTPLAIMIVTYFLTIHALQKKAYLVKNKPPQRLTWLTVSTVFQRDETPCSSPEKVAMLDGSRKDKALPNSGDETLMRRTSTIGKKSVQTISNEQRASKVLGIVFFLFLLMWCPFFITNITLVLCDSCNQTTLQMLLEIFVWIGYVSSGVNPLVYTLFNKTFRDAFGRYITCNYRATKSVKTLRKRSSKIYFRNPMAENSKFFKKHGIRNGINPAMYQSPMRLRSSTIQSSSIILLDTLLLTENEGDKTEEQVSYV
Outline: (§4)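 FLIPR Fluo-4 Ca2+ assay in HEK293E cells stably expressing the human receptor (VNV isoform for 5-HT2C), eleven-point concentration series, 90 s read. Response normalized to 3 μM serotonin on the same plate (defined as IA = 1). Intrinsic activity taken from a four-parameter logistic fit.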

[14] = Plasma concentration in Sprague-Dawley rat at 30 mg/kg, po measured at 3 hrs post dose by LC/MS-MS analysis; format: ADME, organism-based; outline: as §2
Rattus norvegicus [15] = assay: Antiobesity activity in ad libitum feeding Sprague-Dawley rat model assessed as reduction in food pellet consumption at 30 mg/kg, po administered at 60 mins prior to the onset of the dark cycle followed by incubation for first 8 hrs in light cycle and 12 hrs in dark cycle; format: functional; set-up: scale not given: the % may be the effect or the level left; outline: as §1
[16] = Permeability across basolateral to apical side in human Caco2 cells; format: ADME, cell-based; conditions: Caco-2, read-out: permeability
[17] = Permeability of compound at pH 5.5 by PAMPA; format: physicochemical; conditions: read-out: permeability
Rattus norvegicus [18] = assay: Antiobesity activity in ad libitum feeding Sprague-Dawley rat model assessed as reduction in food pellet consumption at 3 to 10 mg/kg, po administered at 60 mins prior to the onset of the dark cycle measured at first 4 hrs post last dose; format: functional, organism-based
Outline: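 Male Sprague Dawley rats (n = 6) dosed orally 60 min before dark onset with 3 or 10 mg/kg, in vehicle of 14% PPG, 1% Tween, 85% water. Food pellet consumption was recorded in operant boxes and compared with vehicle over the first 4 h.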

[19] = Permeability across apical to basolateral side in human Caco2 cells; format: ADME, cell-based; conditions: Caco-2, read-out: permeability
[20] = target: 5-hydroxytryptamine receptor 2A (Homo sapiens, UniProt P28223); assay: Agonist activity at recombinant human 5-HT2A receptor expressed in HEK293E cells assessed as induction of intracellular Ca2+ levels after 90 secs by Fluo-4-dye based FLIPR assay; format: cell-based, HEK293; outline: as §3
5-hydroxytryptamine receptor 2A, sequence (P28223 whole entry): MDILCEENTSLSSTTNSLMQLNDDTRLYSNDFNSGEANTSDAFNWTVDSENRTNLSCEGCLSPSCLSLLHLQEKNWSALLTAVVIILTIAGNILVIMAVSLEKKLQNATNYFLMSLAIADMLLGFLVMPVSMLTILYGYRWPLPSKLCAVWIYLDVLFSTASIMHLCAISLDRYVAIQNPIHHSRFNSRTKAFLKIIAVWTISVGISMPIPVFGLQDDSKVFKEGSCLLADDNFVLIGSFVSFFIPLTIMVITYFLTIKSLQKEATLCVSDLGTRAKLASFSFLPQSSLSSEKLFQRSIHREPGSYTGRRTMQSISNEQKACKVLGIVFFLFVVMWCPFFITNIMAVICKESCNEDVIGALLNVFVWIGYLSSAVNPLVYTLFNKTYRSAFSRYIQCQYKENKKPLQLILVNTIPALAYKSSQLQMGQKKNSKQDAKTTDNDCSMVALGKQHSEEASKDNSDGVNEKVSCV

[21] = Efflux ratio of permeability across basolateral to apical side in human Caco2 cells; format: ADME, cell-based; conditions: Caco-2
[22] = target: T2, 5-hydroxytryptamine receptor 2B; assay: Agonist activity at recombinant human 5-HT2B receptor expressed in HEK293E cells assessed as induction of intracellular Ca2+ levels after 90 secs by Fluo-4-dye based FLIPR assay; format: cell-based, HEK293; outline: as §3
[23] = Half life in human microsomes; format: ADME, Microsome
[24] = target: T3, 5-hydroxytryptamine receptor 2C (Homo sapiens) (UniProt P28335); assay: Intrinsic activity at recombinant human 5-HT2C receptor expressed in HEK293E cells assessed as induction of intracellular Ca2+ levels after 90 secs by Fluo-4-dye based FLIPR assay relative to serotonin; format: functional, cell-based; conditions: HEK293; outline: as §4
T3 sequence (whole entry): T1 sequence (P28335 whole entry)

Rattus norvegicus [25] = assay: Antiobesity activity in ad libitum feeding Sprague-Dawley rat model assessed as reduction in food pellet consumption administered po at 60 mins prior to the onset of the dark cycle followed by incubation for first 8 hrs in light cycle and 12 hrs in dark cycle; format: functional, organism-based; outline: as §1
[26] = Metabolic stability in rat liver microsomes assessed as parent compound remaining at […] after 10 mins; format: ADME, microsome; conditions: read-out: Stability
[27] = Ratio of drug uptake in Sprague-Dawley rat brain to plasma at 1 mg/kg, iv measured at 1 hr post dose by LC/MS-MS analysis; format: ADME, organism-based; conditions: read-out: BPR
[28] = Plasma concentration in Sprague-Dawley rat at 30 mg/kg, po measured at 7 hrs post dose by LC/MS-MS analysis; format: ADME, organism-based; outline: as §2
[29] = Plasma concentration in Sprague-Dawley rat at 1 mg/kg, iv measured at 1 hr post dose by LC/MS-MS analysis; format: ADME, organism-based
[30] = Ratio of drug uptake in Sprague-Dawley rat brain to plasma at 30 mg/kg, po measured at 7 hrs post dose by LC/MS-MS analysis; format: ADME, organism-based; conditions: read-out: BPR; outline: as §2
[31] = Substrate activity at rat P-gp; format: ADME
[32] = Substrate activity at human P-gp; format: ADME
[33] = Drug uptake in Sprague-Dawley rat brain at 30 mg/kg, po measured at 7 hrs post dose by LC/MS-MS analysis; format: ADME, organism-based; conditions: read-out: Drug uptake; outline: as §2
[34] = Drug uptake in Sprague-Dawley rat brain at 1 mg/kg, iv measured at 1 hr post dose by LC/MS-MS analysis

fraction unbound [1] | remaining at 10 min [4] | fraction unbound [5] | Papp [8] | EC50 [9] | half-life [10] | Papp B→A [16] | Papp [17] | Papp A→B [19] | EC50 [20] | efflux ratio [21] | EC50 [22] | half-life [23] | Intrinsic activity [24] | Structure (SMILES) | other results
0.062 | 61% | 0.079 | 88.9 ×10⁻⁶ cm/s | 5 nM | 25 min | 52.8 ×10⁻⁶ cm/s | 72.7 ×10⁻⁶ cm/s | 77.7 ×10⁻⁶ cm/s | 635 nM | 0.7 | 48 nM | 16 min | 0.8 | CCn1nc(-c2cccc3cccnc23)cc1-c1ccc(N)nn1 | Activity (Rattus norvegicus [2]): 38%; Activity (Rattus norvegicus [3]): 12%; Kp at 3 h [6]: 0.9; Activity (Rattus norvegicus [7]): Non-Toxic; Activity (Rattus norvegicus [11]): Non-Toxic; concentration at 3 h [12]: 3920 nM; Intrinsic activity [13]: 0.2; concentration at 3 h [14]: 7540 nM; Activity (Rattus norvegicus [15]): 24%; Activity (Rattus norvegicus [18]): Active; Activity (Rattus norvegicus [25]): Dose-dependent effect
0.005 | 80% | 0.004 | 73.9 ×10⁻⁶ cm/s | 6 nM | 6 min | 17.5 ×10⁻⁶ cm/s | 60.7 ×10⁻⁶ cm/s | 32.9 ×10⁻⁶ cm/s | > 10000 nM | 0.5 | > 10000 nM | 21 min | 1 to 1.1 | Cc1nc(-c2cccc3ccccc23)sc1C(=O)N1CCC(CO)CC1 | remaining at 10 min [26]: 24%; Kp at 1 h [27]: 0.15; concentration at 7 h [28]: 736 nM; concentration at 1 h [29]: 569 nM; Kp at 7 h [30]: 0.05; Activity [31]: Active; Activity [32]: Not Active; concentration at 7 h [33]: 35 nM; concentration at 1 h [34]: 76 nM

Reference: ChEMBL document CHEMBL4011636, “Utilization of an Active Site Mutant Receptor for the Identification of Potent and Selective Atypical 5-HT2C Receptor Agonists” (J Med Chem, 2017)
